In ChEMBL document CHEMBL2157939 (J Med Chem, 2012):
Active and inactive are the calls of the source.

Tests used:
[1] = Apparent permeability across human Caco2 cells at 200 uM by LC/MS analysis; type: ADME, cell-based; conditions: Caco-2
In short: (§1)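 Caco-2 monolayers (passages 55−75; DMEM with 10% FBS, 1% L-glutamine, 1% nonessential amino acids, 37 °C, 5% CO2) used for apparent permeability; compound quantified by LC-MS.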

Plasma = assay: Plasma concentration in Sprague-Dawley rat at 10 umol/kg, po from 30 to 60 mins by LC/MS analysis; type: ADME, organism-based; conditions: in vivo, BLD = below limit of detection
In short: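 Male SD rats, 280−310 g, gavaged with 500 μL of […] aqueous solution (10 μmol/kg). Tail-vein blood at 30, 60, 90 min into heparin tubes; plasma protein-precipitated with 3 volumes acetonitrile, supernatant quantified by LC-MS; n = 4.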

Rattus norvegicus [2] = assay: Antinociceptive activity in Sprague-Dawley rat chronic constriction injury model assessed as paw withdrawal threshold to von Frey filament-induced pain 16 umol/kg, iv administered as bolus injection measured at 15 mins; type: functional, organism-based
In short: (§2)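 Male SD rats (160−200 g at purchase) with CCI of left sciatic nerve (four loose silk ligatures, Bennett-Xie) under isoflurane. Single iv bolus doses 0.16 to 16 μmol/kg.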

[3] = Half life in human plasma at 1 mg/ml by RP-HPLC analysis; type: ADME, cell-free
Caco-2 [4] = assay: Permeability across human Caco2 cells at 200 µM by LC/MS analysis in presence of lactose; type: ADME, cell-based; conditions: caco-2, 200 µM; in short: as §1
Caco-2 [5] = assay: Permeability across human Caco2 cells at 200 µM by LC/MS analysis in presence of galactose; type: ADME, cell-based; conditions: caco-2, 200 µM; in short: as §1
Caco-2 [6] = assay: Permeability across human Caco2 cells at 200 µM by LC/MS analysis in presence of glucose; type: ADME, cell-based; conditions: caco-2, 200 µM; in short: as §1
Mu-type opioid receptor [7] = molecular target: T1, Mu-type opioid receptor (Homo sapiens, UniProt P35372); assay: Displacement of [3H]DAMGO from mu-opioid receptor expressed in CHOK1 cells after overnight incubation by scintillation proximity assay; type: cell-based, CHO-K1
[8] = molecular target: Delta-type opioid receptor (Homo sapiens, UniProt P41143); assay: Displacement of [3H]DPDPE from delta-opioid receptor expressed in CHOK1 cells after overnight incubation by scintillation proximity assay; type: cell-based, CHO-K1
In short: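 Competitive displacement of [3H]DPDPE from human DOR in membranes of stably transfected CHOK1 cells, WGA-coated SPA beads. Eight concentrations, 10 pM to 1 μM; three independent experiments in triplicate, mean ± SEM.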

[9] = Selectivity ratio of Ki for delta-opioid receptor to Ki for mu-opioid receptor
In short: (§3)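 Competitive displacement scintillation proximity assay on frozen membranes from CHO-K1 cells stably expressing human MOR, DOR or KOR, with wheatgerm agglutinin-coated SPA beads. Labels: MOR [3H]DAMGO, DOR [3H]DPDPE, KOR [3H]diprenorphine. Eight compound concentrations from 10 pM to 1 μM. Three independent experiments, each in triplicate, reported as mean ± SEM. The ratio is each Ki divided by the MOR Ki.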

[10] = Selectivity ratio of Ki for kappa-opioid receptor to Ki for mu-opioid receptor; in short: as §3
Mu-type opioid receptor [11] = molecular target: T1, Mu-type opioid receptor; assay: Agonist activity at mu-opioid receptor in human SH-SY5Y cells assessed as inhibition of forskolin-stimulated cAMP accumulation after 30 mins by immunoassay; type: functional, cell-based
Rattus norvegicus [12] = assay: Antinociceptive activity in Sprague-Dawley rat chronic constriction injury model assessed as paw withdrawal threshold to von Frey filament-induced pain at 5 and 16 umol/kg, iv administered as bolus injection measured at 15 mins; type: functional, organism-based; in short: as §2
Rattus norvegicus [13] = assay: Antinociceptive activity in Sprague-Dawley rat chronic constriction injury model assessed as paw withdrawal threshold to von Frey filament-induced pain at 5 and 16 umol/kg, iv administered as bolus injection measured up to 1.5 hrs; type: functional, organism-based; in short: as §2
Rattus norvegicus [14] = assay: Antinociceptive activity in iv dosed Sprague-Dawley rat chronic constriction injury model assessed as paw withdrawal threshold to von Frey filament-induced pain administered as bolus injection; type: functional; in short: as §2
Rattus norvegicus [15] = assay: Antinociceptive activity in po dosed Sprague-Dawley rat chronic constriction injury model assessed as reduction in Von Frey filament-induced mechanical allodynia in ipsilateral hind paw; type: functional
Rattus norvegicus [16] = assay: Antinociceptive activity in Sprague-Dawley rat chronic constriction injury model assessed as reduction in Von Frey filament-induced mechanical allodynia in ipsilateral hind paw at 8 and 16 umol/kg, po at 0.75 to 1 hr; type: functional, organism-based
Rattus norvegicus [17] = assay: Antinociceptive activity in Sprague-Dawley rat chronic constriction injury model assessed as reduction in Von Frey filament-induced mechanical allodynia in ipsilateral hind paw at 8 and 16 umol/kg, po up to 2 hrs; type: functional, organism-based
Rattus norvegicus [18] = assay: Antinociceptive activity in Sprague-Dawley rat chronic constriction model assessed as reduction in Von Frey filament-induced mechanical allodynia in contralateral hind paw at 5 umol/kg, iv administered as bolus injection; type: functional, organism-based
Rattus norvegicus [19] = assay: Antinociceptive activity in Sprague-Dawley rat chronic constriction model assessed as reduction in Von Frey filament-induced mechanical allodynia in contralateral hind paw at 8 umol/kg, po; type: functional, organism-based
Rattus norvegicus [20] = assay: Antinociceptive activity in Sprague-Dawley rat chronic constriction model assessed as reduction in Von Frey filament-induced mechanical allodynia in ipsilateral hind paw at 5 umol/kg, iv administered as bolus injection 5 mins post-naloxone coadministration; type: functional, organism-based
In short: (§4)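 CCI rats (n = 6) given single sc naloxone hydrochloride 10 mg/kg or vehicle 5 min before single iv bolus of test item.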

Rattus norvegicus [21] = assay: Induction of constipation in fasted Sprague-Dawley rat assessed as inhibition of castor oil-induced diarrhea at 16 umol/kg, po administered 5 mins prior to castor-oil challenge measured up to 8 hrs; type: organism-based; conditions: in vivo
In short: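 Drug-naive rats, 200−250 g, fasted ~16 h with water, then 1 h in individual wire-mesh cages without food or water. Oral test item or vehicle; 5 min later 1 mL castor oil by gavage. Diarrhea presence checked hourly to 8 h, scored by fecal boli weight and consistency.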

Rattus norvegicus [22] = assay: Effect on gastrointestinal motility in fasted Sprague-Dawley rat assessed as gastrointestinal propulsion of charcoal meal at 16 umol/kg, po administered prior to charcoal meal measured after 1 hr ( Rvb = 66.5 3.8% ); type: ADME, organism-based; conditions: in vivo
In short: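 Rats 200−250 g fasted ~16 h (water allowed), n = 8 per group, dosed orally just before gavage of 1 mL aqueous 10% activated charcoal/5% gum Arabic. Killed 1 h later (ip pentobarbital, cervical dislocation); small intestine length pylorus to ileocecal junction and farthest charcoal front measured as % propulsion.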

Rattus norvegicus [23] = assay: Antinociceptive activity in Sprague-Dawley rat chronic constriction injury model assessed as reduction in Von Frey filament-induced mechanical allodynia in ipsilateral hind paw at 8 umol/kg, po; type: functional, organism-based
Rattus norvegicus [24] = assay: Antinociceptive activity in Sprague-Dawley rat chronic constriction model assessed as reduction in Von Frey filament-induced mechanical allodynia in contralateral hind paw at 2 umol/kg, iv administered as bolus injection; type: functional, organism-based
Rattus norvegicus [25] = assay: Antinociceptive activity in Sprague-Dawley rat chronic constriction model assessed as reduction in Von Frey filament-induced mechanical allodynia in ipsilateral hind paw at 2 umol/kg, iv administered as bolus injection 5 mins post-naloxone coadministration; type: functional, organism-based; in short: as §4

T1 sequence (P35372 whole entry): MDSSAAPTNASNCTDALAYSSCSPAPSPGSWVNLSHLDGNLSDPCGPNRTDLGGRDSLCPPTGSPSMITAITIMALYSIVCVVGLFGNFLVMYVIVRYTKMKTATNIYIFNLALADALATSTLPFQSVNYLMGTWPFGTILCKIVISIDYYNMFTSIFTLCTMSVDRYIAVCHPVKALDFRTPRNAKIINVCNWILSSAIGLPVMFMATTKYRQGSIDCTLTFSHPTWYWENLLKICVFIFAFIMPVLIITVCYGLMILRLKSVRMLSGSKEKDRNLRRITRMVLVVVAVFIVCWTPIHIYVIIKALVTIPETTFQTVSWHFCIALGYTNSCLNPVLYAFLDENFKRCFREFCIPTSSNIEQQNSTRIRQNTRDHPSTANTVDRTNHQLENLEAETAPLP
Sequence of Delta-type opioid receptor (P41143 whole entry): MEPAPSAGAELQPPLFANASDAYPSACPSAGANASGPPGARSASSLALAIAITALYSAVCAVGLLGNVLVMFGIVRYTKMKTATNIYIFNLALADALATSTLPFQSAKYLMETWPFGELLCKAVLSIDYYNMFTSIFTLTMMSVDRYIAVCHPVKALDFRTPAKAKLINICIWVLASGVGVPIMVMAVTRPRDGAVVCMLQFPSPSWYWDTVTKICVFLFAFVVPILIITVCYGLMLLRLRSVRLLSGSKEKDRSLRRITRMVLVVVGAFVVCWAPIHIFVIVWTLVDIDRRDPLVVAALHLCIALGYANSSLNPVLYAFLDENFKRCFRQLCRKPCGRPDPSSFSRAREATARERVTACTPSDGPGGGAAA

NC(=O)[C@H](Cc1ccccc1)NC(=O)[C@H](Cc1c[nH]c2ccccc12)NC(=O)[C@@H]1CCCN1C(=O)[C@@H](N)Cc1ccc(O)cc1 [ENDOMORPHIN-1]
Papp at 200 µM [1]: 0.11 ×10⁻⁶ cm/s
Cp (Plasma): BLD
Activity (Rattus norvegicus [2]): inactive

NC(=O)[C@H](Cc1ccccc1)NC(=O)[C@H](Cc1c[nH]c2ccccc12)NC(=O)[C@@H]1CCCN1C(=O)[C@H](Cc1ccc(O)cc1)NC(=O)CCC(=O)N[C@@H]1O[C@H](CO)[C@@H](O[C@@H]2O[C@H](CO)[C@H](O)[C@H](O)[C@H]2O)[C@H](O)[C@H]1O
half-life at 1 mg/ml [3]: 57.3 min
Papp at 200 µM [1]: 76 ×10⁻⁶ cm/s
permeability (Caco-2 [4]): impermeable
permeability (Caco-2 [5]): impermeable
permeability (Caco-2 [6]): permeable
Ki (Mu-type opioid receptor [7]): 14.9 nM
Ki [8]: 4750 nM
Ratio Ki [9]: 319
Ratio Ki [10]: 105
IC50 (Mu-type opioid receptor [11]): 590 nM
Activity (Rattus norvegicus [12]): Active
Activity (Rattus norvegicus [13]): Active
ED50 (Rattus norvegicus [14]): 8.3 µmol/kg
Activity (Rattus norvegicus [15]): Dose-dependent effect
ED50 (Rattus norvegicus [15]): 19.6 µmol/kg
Activity (Rattus norvegicus [16]): Active
Activity (Rattus norvegicus [17]): Active
Activity (Rattus norvegicus [18]): inactive
Activity (Rattus norvegicus [19]): inactive
Activity (Rattus norvegicus [20]): inactive
Activity (Rattus norvegicus [21]): Non-toxic
Activity (Rattus norvegicus [22]): 58.5%

CC(C)NCC(O)COc1cccc2ccccc12 (configuration not stated) [PROPRANOLOL]
Papp at 200 µM [1]: 150 ×10⁻⁶ cm/s

CN1CC[C@]23c4c5ccc(O)c4O[C@H]2[C@@H](O)C=C[C@H]3[C@H]1C5 [MORPHINE]
ED50 (Rattus norvegicus [14]): 2.6 µmol/kg
ED50 (Rattus norvegicus [15]): 20.7 µmol/kg
Activity (Rattus norvegicus [23]): Active
Activity (Rattus norvegicus [24]): Active
Activity (Rattus norvegicus [19]): Active
Activity (Rattus norvegicus [25]): inactive
